# Data taken from ChEMBL document CHEMBL3244051, “15,15-Ketals of natural prostaglandins and prostaglandin analogues. Synthesis and biological activities” (1978).
# Activity calls are given as the source filed them. The rule behind the calls is not given here.
# Columns and labels:
# [1] = […] activity in rat uterus assessed as uterine contraction relative to PGF2alpha; format: functional
# In short: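 Isolated rat uterine horns held in salt solution matching extracellular fluid; contractions recorded isotonically as length change. One horn of each animal received test agent, the other the reference, in separate organ baths; n = 4 paired comparisons. Contraction height (mm) analysed by analysis of variance.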
# Rattus norvegicus [2] = experiment: Abortifacient activity in sc dosed early pregnant Wistar rat assessed as decrease in serum progesterone level administered in benzyl benzoate and castor oil on day 4 to day 7 of gestation measured on day 3, 5, 7 and 9 of gestation by RIA relative to PGF2alpha; format: functional
# In short: (§1)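 Female Wistar rats mated at proestrus; sperm in vaginal smear next day defines day 1 of gestation. Dosed sc in 0.2 mL oil (benzyl benzoate:castor oil 1:3) on days 4–7; 4 rats/group. Orbital plexus blood taken days 3, 5, 7, 9 for serum progesterone by RIA; rats killed day 9, uteri inspected for abortion.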
# Ileum = experiment: Contraction of guinea pig ileum relative to PGF2alpha; format: functional, Cavia porcellus
# Rattus norvegicus [3] = experiment: Abortifacient activity in sc dosed early pregnant Wistar rat assessed as decrease in serum progesterone level measured per animal administered in benzyl benzoate and castor oil on day 4 to day 7 of gestation measured on day 3, 5, 7 and 9 of gestation by RIA; format: functional; in short: as §1
SMILES,fold change (FC) [1],fold change (FC) (Rattus norvegicus [2]),fold change (FC) (Ileum),Activity (Rattus norvegicus [3]) [mg/day],Activity (Rattus norvegicus [2])
CCCCCC1(/C=C/[C@@H]2[C@@H](C/C=C\CCCC(=O)OC)[C@@H](O)C[C@H]2O)OCCCO1,<0.1,<0.3,,,
O=C(O)CCC/C=C\C[C@@H]1[C@@H](/C=C/C2(COc3ccccc3)OCCO2)[C@H](O)C[C@@H]1O [ETIPROSTON],10,10,0.1,,
CCCCC[C@H](O)/C=C/[C@@H]1[C@@H](C/C=C\CCCC(=O)O)[C@@H](O)C[C@H]1O [DINOPROST],,,,0.3,
CCCCCC1(/C=C/[C@@H]2[C@@H](C/C=C\CCCC(=O)OC)[C@@H](O)C[C@H]2O)OCC(C)(C)CO1,<0.1,<0.3,,,
NC(CO)(CO)CO.O=C(O)CCC/C=C\C[C@@H]1[C@@H](/C=C/C2(COc3ccccc3)OCCO2)[C@H](O)C[C@@H]1O,>10,,,,
CCCCCC1(CC[C@@H]2[C@@H](C/C=C\CCCC(=O)OC)[C@@H](O)C[C@H]2O)OCCO1,1,<0.3,,,
COC(=O)CCC/C=C\C[C@@H]1[C@@H](/C=C/C2(COc3cccc(C(F)(F)F)c3)OCCO2)[C@H](O)C[C@@H]1O,>10,10,<0.1,,
COC(=O)CCC/C=C\C[C@@H]1[C@@H](CCC2(COc3ccccc3)OCCO2)[C@H](O)C[C@@H]1O,>10,10,,,
COC(=O)CCC/C=C\C[C@@H]1[C@@H](/C=C/C2(COc3ccc(F)cc3)OCCO2)[C@H](O)C[C@@H]1O,10,10,,,
O=C(O)CCC/C=C\C[C@@H]1[C@@H](/C=C/C2(COc3ccccc3)OCCO2)[C@H](O)C[C@@H]1O,,,,,Active
COC(=O)CCC/C=C\C[C@@H]1[C@@H](/C=C/C2(c3ccc(Cl)cc3)OCCO2)[C@H](O)C[C@@H]1O,10,10,,,
COC(=O)CCC/C=C\C[C@@H]1[C@@H](/C=C/C2(COc3ccccc3)OCCO2)[C@H](O)C[C@@H]1O,>10,100,<0.1,,
CCCCCC1(/C=C/[C@@H]2[C@@H](C/C=C\CCCC(=O)OC)[C@@H](O)C[C@H]2O)OCCO1,5,1,0.1,,
COC(=O)CCC/C=C\C[C@@H]1[C@@H](/C=C/C2(CCc3ccccc3)OCCO2)[C@H](O)C[C@@H]1O,>10,30,,,
CCCCCC(/C=C/[C@@H]1[C@@H](C/C=C\CCCC(=O)OC)[C@@H](O)C[C@H]1O)(OC)OC,0.1,<0.1,<0.1,,
CCCCCC1(/C=C/[C@@H]2[C@@H](C/C=C\CCCC(=O)O)[C@@H](O)C[C@H]2O)OCCO1,5,1,,,
CCCCOC(=O)CCC/C=C\C[C@@H]1[C@@H](/C=C/C2(COc3ccccc3)OCCO2)[C@H](O)C[C@@H]1O,10,30,,,
